An excerpt weighted towards active compounds, which were near 29% of everything screened.
tolC growth inh – blocks growth of E. coli BW25113 tolC mutant; OD615; growth inhibition, % at 10 µM (by protocol); actives 2.2% (n = 65,000); AID 573;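 active means growth inhibition at or above a cutoff equal to the mean over every tested compound plus 3 SD, cut at about 60% in these data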;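 further: growth measured after 20 h incubation at 37 °C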
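Doses: one dose of 10 µM final / Material: E. coli BW25113 ΔtolC::kan, tolC deletion mutant strain / Buffer or medium: LB with kanamycin 50 µg/mL / Evaluation: percent growth inhibition / Detection: optical density read at 615 nm / Incubation: 37 °C, 20 h exposure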
CYP2C9 act – CYP2C9 (human) activation. P11712. recombinant CYP2C9, luciferin-H conversion, luminescence; stronger effect = higher value; factor 1 = untreated enzyme, 0 = blocked. activation factor at 5 µM. actives 1.4% (n = 96,000). AID 1024;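 active means activation factor of 2 or more for CYP2C9 at a 5 µM dose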;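 further: 0 = sulfaphenazole-blocked wells and 1 = vehicle-only wells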
CYP2C9 inh – inhibitors of human CYP2C9 | P11712 | CYP2C9 Supersomes, luciferin-H conversion, luminescence | inhibition, % at 5 µM | actives 20% (n = 96,000) | AID 777;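 active means blocking of liver enzyme CYP2C9 beyond about 50% at 5 µM, limit read from the data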
Ecoli WT expand – blocks growth of wild type E. coli BW25113. AID 710. actives 0.15% (n = 98,000). growth inhibition, % at 100 µM. OD600 absorbance;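 active means growth inhibition above about 50% at one test dose, limit read from the data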;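 further: growth measured after 20 h incubation at 37 °C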
CYP2C19 inhib – blocks human cytochrome P450 2C19 | P33261 | CYP2C19 Supersomes, luciferin-H EGE luminescence, 30 min | inhibition, % at 5 µM | actives 21% (n = 96,000) | AID 778;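 active means CYP2C19 inhibition above a set limit at 5 µM in the primary screen, cut at about 50% in these data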;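 further: plate controls were negative control wells for no effect and 2.5 mM tranylcypromine positive control for full effect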
Target sequence (P33261 whole entry, looked up): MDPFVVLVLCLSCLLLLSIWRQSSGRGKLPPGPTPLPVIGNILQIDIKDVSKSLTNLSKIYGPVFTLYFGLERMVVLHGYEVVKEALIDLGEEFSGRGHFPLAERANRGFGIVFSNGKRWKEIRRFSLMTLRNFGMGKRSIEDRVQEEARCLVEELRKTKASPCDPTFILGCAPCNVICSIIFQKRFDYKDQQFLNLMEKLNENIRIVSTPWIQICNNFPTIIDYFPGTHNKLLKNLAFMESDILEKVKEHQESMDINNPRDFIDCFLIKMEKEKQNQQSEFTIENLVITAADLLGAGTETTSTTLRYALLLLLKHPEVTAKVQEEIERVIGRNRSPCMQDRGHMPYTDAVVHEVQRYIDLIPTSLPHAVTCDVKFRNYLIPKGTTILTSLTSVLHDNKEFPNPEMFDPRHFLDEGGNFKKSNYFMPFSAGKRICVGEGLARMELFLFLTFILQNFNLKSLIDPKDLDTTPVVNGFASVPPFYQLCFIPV
CYP2C19 act – cytochrome P450 2C19 (human) activation; activation factor at 5 µM; 96,000 tested, under 10 active; P33261; recombinant CYP2C19, luciferin-H EGE luminescence; stronger effect = higher value; 0 = fully inhibited enzyme, 1 = untreated enzyme;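 active means activation factor of at least 2 at 5 µM in the primary screen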;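 further: 0 = wells with 2.5 mM tranylcypromine and 1 = vehicle-only wells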
Starred values were filed as active, the others as inactive; . = no result given.

SMILES	tolC growth inh	CYP2C9 act	CYP2C9 inh	Ecoli WT expand	CYP2C19 inhib	CYP2C19 act
Cc1ccccc1OCc1nnc2c3cnn(C)c3ncn12	-5.2	1	1.4	3.0	41.3	0.6
COc1nc(C#N)c(N2CCOCC2)o1	-10.1	1	1.5	4.0	11.3	0.9
COC(=O)CC1SC(=O)NC1=Nc1cccc(C)c1 (stereo not drawn)	.	0.9	11.6	-3.0	11.9	0.9
O=C(Cc1ccc(Cl)cc1)Nc1ccccc1N1CCOCC1	.	0.6	40.9	0.0	84.1*	0.2
O=C(c1ccco1)N1CCN=C1SCc1cccnc1	-19.0	1.1	-7.3	-3.0	12.4	0.9
CCCSCCCNC(=O)Cn1cc2c(n1)CCC(C)C2 (stereo not drawn)	3.5	0.5	46.7	8.0	50.8*	0.5
CSc1ccc(Cn2nnc(C(=O)NCc3ccccc3)c2N)cc1	8.8	0.8	16.7	-6.0	-18.3	1.2
CCCCn1c(=O)[nH]c(=O)c2c1nc(CN1C(=O)c3ccccc3S1(=O)=O)n2CCC	16.8	0	97.9*	1.0	80.0*	0.2
O=C(O)c1cnc(-c2ccccc2)nc1Sc1ccc(Cl)cc1Cl	.	0.5	53.3*	-10.0	-7.1	1.1
CC(C)c1ccc(CC(C)C2C3=C(CCCC3=O)OC3=C2C(=O)CCC3)cc1 (stereo not drawn)	.	0	96.7*	-2.0	98.8*	0
Cc1cc2c(cc(C(=O)OCC(=O)NCc3cccs3)n2C(C)C)o1	74.5*	0.4	64.8*	-8.0	50.0*	0.5
COc1ccc(OC)c(C(=O)CSc2nnc(-c3ccc(OC)c(OC)c3)o2)c1	-16.0	1.3	-25.6	-5.0	-8.5	1.1
CC(C)Cc1nnc(NC(=O)CSc2nc(=O)cc(N)n2-c2ccccc2)s1	-7.0	0.9	11.6	8.0	3.1	1
Cc1c(C)n(CC(O)CN2CCCCC2)c2ccccc12 (stereo not drawn)	.	1.1	-13.5	6.0	8.2	0.9
CCn1c(SCC(=O)Nc2nc(C)c(C)s2)nnc1-c1ccco1	.	0.6	42.5	-5.0	79.5*	0.2
Cc1ccc2cc(CN(CC3CCCO3)C(=O)c3ccco3)c(=O)[nH]c2c1C (stereo not drawn)	-10.9	.	.	.	.	.
COc1ccc(C(=O)CSc2nnc(Cc3ccccc3)o2)cc1	0.7	1.4	-40.6	2.0	2.3	1
Cc1[nH]c2ccccc2c1C(=O)CSc1nc2ccccc2c(=O)n1CCCN1CCOCC1	.	0.1	85.2*	-11.0	73.0*	0.3
COc1ccccc1Oc1ccc2c(c1)C(=O)N(c1ccc(Br)c3cccnc13)C2=O	.	1.2	-20.5	-9.0	-4.7	1
Oc1ccc(N2CCN(c3ncnc4sc5c(c34)CCC5)CC2)cc1	-16.2	1	-3.8	6.0	11.7	0.9
CCOC(=O)c1cn2nc(-c3ccc(OCC)cc3)cc2nc1C1CCN(C(=O)OC(C)(C)C)CC1	.	0.5	46.0	-10.0	17.7	0.8
CCCn1c(NC(=O)c2cccc(C)c2C)nc2ccccc21	.	0.8	16.8	6.0	74.9*	0.3
CSc1ccccc1NC(=O)C1CCCO1 (stereo not drawn)	11.9	1.3	-29.1	.	-10.4	1.1
CC(C)C(=O)Nc1ccnc(-c2cccnc2)n1	.	0.6	42.1	18.0	75.9*	0.2
COCCOC(=O)C1=C(C)NC(=O)NC1c1ccc(OC(=O)c2ccco2)c(OC)c1 (stereo not drawn)	-0.9	0.9	6.3	-5.0	35.2	0.6
SMILES	tolC growth inh	CYP2C9 act	CYP2C9 inh	Ecoli WT expand	CYP2C19 inhib	CYP2C19 act
Cc1ccccc1Cn1c(C(=O)OC(C)C)cc2c1ccn2C	.	0.7	28.1	6.0	53.0*	0.5
Cc1ccc(-c2nc(C#N)c(NCc3cccc4c3OCO4)o2)cc1	7.7	0.6	39.0	-8.0	-5.1	1.1
CCOC(=O)c1ccc(-n2c(C)nc3c(cnn3-c3ccc(Cl)cc3)c2=O)cc1	.	1	0.6	-11.0	-2.4	1
CC1/C(=C\c2ccc(Cl)cc2)C(=O)C2CC1C2(C)C (stereo not drawn)	.	0.4	64.9*	-1.0	76.8*	0.2
CCOC(=O)C(Cc1cc(C(C)=O)ccc1OC(C)C)C(=O)OCC	21.6	0.4	61.2*	6.0	60.4*	0.4
COc1ccc(-c2ccnc3nc(N4CCN(c5ccccc5)CC4)nn23)cc1	.	0.4	60.6*	-4.0	-10.6	1.1
Cc1cc(C)c(S(=O)(=O)NCC(=O)O)cc1C	.	1.1	-13.8	-3.0	-8.1	1.1
CCOC(=O)Cn1c(=O)oc2cc(S(=O)(=O)NCCCc3ccccc3)ccc21	7.3	0.3	67.5*	-1.0	33.6	0.7
Cc1n[nH]c(=O)nc1NCc1ccccc1Cl	-16.0	1.1	-13.1	4.0	-6.5	1.1
Fc1cccc(Cl)c1CNCc1ccccc1Cl	.	0.7	30.5	10.0	85.5*	0.1
Cc1cccc(N(CC(=O)NCC2CCCO2)C(=O)CCC(=O)Nc2cc(C)on2)c1 (stereo not drawn)	6.8	0.5	52.3*	-13.0	33.8	0.7
O=C(Nc1ccc(Cl)cc1)N1CCC(c2nc(-c3cccs3)no2)CC1	100.0*	0.8	18.0	-4.0	22.4	0.8
Cc1ccc(-n2c(Cc3cccs3)nnc2SCC(=O)Nc2ccc(S(N)(=O)=O)cc2)cc1	19.0	0.3	74.1*	-7.0	63.4*	0.4
CC(C)Oc1ccc(C(=O)N(Cc2ccco2)C2CCS(=O)(=O)C2)cc1 (stereo not drawn)	-5.8	1	-1.0	0.0	6.6	0.9
CCOC(=O)c1ccccc1NC(=O)N[C@@H](C)C(=O)OC	.	0.9	9.3	6.0	26.6	0.7
COc1ccccc1N1CCN(C(=O)CSc2nc(-c3ccco3)cc(C(F)(F)F)n2)CC1	28.0	0.7	28.5	-3.0	43.7	0.6
O=S(=O)(c1cccc2cccnc12)N1CCN(c2ccccc2)CC1	.	2.8*	-178.5	1.0	98.7*	0
O=C(NCCN1CCN(c2ccccc2)CC1)C1CCN(S(=O)(=O)c2cccc3nonc23)CC1	-3.3	1.1	-14.2	-4.0	52.2*	0.5
Cc1cc(C)n(-c2nc3nonc3nc2Nc2cccc(C)c2C)n1	.	1	4.0	-4.0	7.2	0.9
COc1cc(C(=O)NCCC2=CCCCC2)cc(OC)c1OC	4.8	0.7	32.3	8.0	75.4*	0.2
COc1ccc(N(CC(=O)Nc2ccc(S(=O)(=O)N3CCOCC3)cc2)S(=O)(=O)c2ccccc2)cc1	.	0.5	48.3	-10.0	28.4	0.7
O=C(CSc1nnc(-c2cccs2)n1-c1ccccc1)NCc1ccc2c(c1)OCO2	19.6	0.1	92.0*	-10.0	68.2*	0.3
COc1ccc(C2=CC(c3sccc3C)n3nnnc3N2)cc1 (stereo not drawn)	13.1	0.1	91.4*	-9.0	82.1*	0.2
COC(=O)c1sccc1NC(=O)CSc1ccccc1NS(=O)(=O)c1ccc(Cl)cc1	.	0.2	83.7*	-13.0	59.0*	0.4
